Reference: ChEMBL document CHEMBL1135117, “Identification of potent and selective oxytocin antagonists. Part 2: further investigation of benzofuran derivatives” (Bioorg Med Chem Lett, 2002)

How the values were obtained:
[1] = Compound was tested for its half life in dog; format: ADME, organism-based, Canis lupus familiaris; settings: in vivo
[2] = Compound was tested for plasma clearance in dog; format: ADME, organism-based, Canis lupus familiaris
[3] = biological target: T1, Oxytocin receptor (Homo sapiens, UniProt P30559); experiment: Displacement of 3[H]oxytocin from human oxytocin receptor
T1 sequence (P30559 whole entry): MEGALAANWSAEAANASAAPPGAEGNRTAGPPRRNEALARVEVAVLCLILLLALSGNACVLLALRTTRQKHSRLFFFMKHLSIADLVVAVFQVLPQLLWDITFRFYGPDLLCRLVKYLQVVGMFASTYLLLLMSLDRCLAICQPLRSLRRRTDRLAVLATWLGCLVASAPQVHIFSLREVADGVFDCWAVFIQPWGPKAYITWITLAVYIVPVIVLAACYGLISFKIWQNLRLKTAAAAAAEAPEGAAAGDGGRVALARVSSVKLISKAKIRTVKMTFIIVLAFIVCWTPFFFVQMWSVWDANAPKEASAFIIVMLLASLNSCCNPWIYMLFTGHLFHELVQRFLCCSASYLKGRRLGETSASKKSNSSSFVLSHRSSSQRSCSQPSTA

[4] = Compound was tested for its half life in rat; format: ADME, organism-based; settings: in vivo
[5] = Bioavailability in rat; format: ADME, organism-based; settings: in vivo
[6] = biological target: Vasopressin V1a receptor (Homo sapiens, UniProt P37288); experiment: Compound was tested for its ability to displace vasopressin from human Vasopressin V1a receptor
Sequence of Vasopressin V1a receptor (P37288 whole entry): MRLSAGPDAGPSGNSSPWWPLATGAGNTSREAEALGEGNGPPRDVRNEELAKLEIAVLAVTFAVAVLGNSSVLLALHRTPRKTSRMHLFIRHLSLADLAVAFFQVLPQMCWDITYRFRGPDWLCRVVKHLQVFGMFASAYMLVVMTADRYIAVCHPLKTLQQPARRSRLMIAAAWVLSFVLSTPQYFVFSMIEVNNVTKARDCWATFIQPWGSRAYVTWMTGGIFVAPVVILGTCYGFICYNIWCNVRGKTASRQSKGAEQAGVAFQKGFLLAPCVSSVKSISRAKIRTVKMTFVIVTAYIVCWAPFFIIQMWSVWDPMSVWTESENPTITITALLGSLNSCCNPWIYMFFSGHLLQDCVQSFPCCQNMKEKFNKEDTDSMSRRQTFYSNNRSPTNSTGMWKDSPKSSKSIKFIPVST

[7] = Bioavailability in dog; format: ADME, organism-based, Canis lupus familiaris; settings: in vivo
[8] = Compound was tested for plasma clearance in rat; format: ADME, organism-based
[9] = biological target: Albumin (Homo sapiens, UniProt P02768); experiment: Compound was tested for Serum albumin binding
Sequence of Albumin (P02768 whole entry): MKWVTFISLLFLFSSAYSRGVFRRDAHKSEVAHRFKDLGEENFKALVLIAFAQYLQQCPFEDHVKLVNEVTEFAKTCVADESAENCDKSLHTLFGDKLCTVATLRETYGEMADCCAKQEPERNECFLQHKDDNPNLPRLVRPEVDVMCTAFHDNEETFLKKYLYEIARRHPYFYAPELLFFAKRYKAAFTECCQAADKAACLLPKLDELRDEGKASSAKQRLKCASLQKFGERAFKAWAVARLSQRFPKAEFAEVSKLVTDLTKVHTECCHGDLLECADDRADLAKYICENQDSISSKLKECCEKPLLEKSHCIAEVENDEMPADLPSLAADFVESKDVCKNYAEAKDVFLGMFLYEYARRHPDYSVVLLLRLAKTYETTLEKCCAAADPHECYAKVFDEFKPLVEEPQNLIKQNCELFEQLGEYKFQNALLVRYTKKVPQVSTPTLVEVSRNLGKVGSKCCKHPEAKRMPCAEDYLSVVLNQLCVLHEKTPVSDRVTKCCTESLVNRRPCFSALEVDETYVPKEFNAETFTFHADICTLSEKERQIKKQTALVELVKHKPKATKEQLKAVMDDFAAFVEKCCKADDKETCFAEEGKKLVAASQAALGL

[10] = Tested for the pharmacokinetic parameter in rat and expressed as area under curve; format: ADME, organism-based; set-up: concentration or dose not given beside the values; settings: in vivo
[11] = biological target: T2, Oxytocin receptor (Homo sapiens) (UniProt P30559); experiment: Tested for ratio of displacement of 3H oxytocin from human OT in presence and absence of 50 mg/mL human serum albumin
T2 sequence (whole entry): T1 sequence (P30559 whole entry)
Method in brief: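 Displacement of [3H]oxytocin from human OT receptor, with IC50 measured with and without 50 mg/mL human serum albumin. The radioligand was made up in buffer containing 100 mg/mL HSA, a pre-dilution level. The value is the ratio of the IC50 with HSA to the IC50 without HSA.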

[12] = Compound was tested for its lipophilicity; format: physicochemical; settings: octanol/water
[13] = organism: Rattus norvegicus; experiment: Serum concentration for 50% inhibition of uterine contractility response to oxytocin in rat; format: functional, organism-based
Method in brief: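 Adult female AHA rats pre-treated 18 h with diethylstilboestrol (250 µg/kg ip, corn oil), anaesthetised with pentobarbitone (60 mg/kg ip); uterine tension ~2 g. OT 0.3 µg/kg iv given 3–180 min after a single iv bolus of antagonist (DMSO/PEG200/water 20:50:30). Response = 10-min area under the contraction–time curve. Plasma drug measured by mass spectrometry in serial blood samples.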

[14] = biological target: T3, Oxytocin receptor (Rattus norvegicus, UniProt P70536); experiment: Compound was tested for displacement of 3[H] oxytocin from rat OT receptor (in vitro)
T3 sequence (P70536 whole entry): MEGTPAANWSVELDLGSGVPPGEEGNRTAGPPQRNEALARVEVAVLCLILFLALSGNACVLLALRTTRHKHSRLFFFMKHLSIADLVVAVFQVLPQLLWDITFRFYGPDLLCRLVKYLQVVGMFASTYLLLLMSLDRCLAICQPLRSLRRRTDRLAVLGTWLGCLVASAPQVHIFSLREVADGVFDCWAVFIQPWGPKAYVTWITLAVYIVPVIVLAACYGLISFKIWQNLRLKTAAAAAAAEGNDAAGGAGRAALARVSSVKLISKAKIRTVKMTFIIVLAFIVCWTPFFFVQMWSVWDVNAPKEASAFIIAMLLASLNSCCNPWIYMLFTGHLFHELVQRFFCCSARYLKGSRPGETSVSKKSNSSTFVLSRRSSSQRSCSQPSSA
Method in brief: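 Myometrium from rats that littered within 2 h, homogenised in sucrose buffer; membrane fraction pelleted at 48,000g, 4 °C. Filtration binding with [3H]oxytocin at 1 nM in 50 mM HEPES, 10 mM MgCl2, pH 7.4, plus competing ligand. Incubation 1 h at room temperature, then GF/C filtration, ice-cold buffer washes, scintillation counting of bound label.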

[15] = Compound was tested for lipophilicity; format: physicochemical; settings: octanol/water
[16] = Tested for plasma clearance in dog; format: ADME, organism-based, Canis lupus familiaris

| Compound | half-life [1] [h] | clearance [2] [mL/min/kg] | Ki [3] [nM] | half-life [4] [h] | bioavailability [5] [%] | clearance [8] [mL/min/kg] | Binding [9] [%] | further results |
| --- | --- | --- | --- | --- | --- | --- | --- | --- |
| O=C(Cn1ccccc1=O)NCc1cc2cc(C(=O)N3CCC(N4C(=O)OCc5ccccc54)CC3)ccc2o1 | 0.5 | 34 | 6.31 | – | – | – | – | – |
| O=C(Cn1cnc(C(F)(F)F)cc1=O)NCc1cc2cc(C(=O)N3CCC(N4C(=O)OCc5ccccc54)CC3)ccc2o1 | 1.6 | 6 | 3.98 | 0.8 | 14 | 20 | – | Ki [6]: 3980 nM; bioavailability [7]: 34% |
| O=C(Cn1cc(C(F)(F)F)ccc1=O)NCc1cc2cc(C(=O)N3CCC(N4C(=O)OCc5ccc(Cl)cc54)CC3)ccc2o1 | – | – | 3.16 | 1 | 35 | 21 | – | – |
| Cn1ncc2c(=O)n(CC(=O)NCc3cc4cc(C(=O)N5CCC(N6C(=O)OCc7ccccc76)CC5)ccc4o3)cnc21 | 1 | 11 | 1.26 | – | – | – | – | bioavailability [7]: 36% |
| O=C(c1ccc2oc(-c3cncc(Cn4cc(C(F)(F)F)ccc4=O)c3)cc2c1)N1CCC(N2C(=O)OCc3ccccc32)CC1 | – | – | 63.1 | 1.4 | 41 | 7 | 96 | AUC [10]: 5400 ng·h/mL; HSA shift [11]: 17 |
| O=C(c1ccc2oc(-c3cccc(Cn4cc(C(F)(F)F)ccc4=O)n3)cc2c1)N1CCC(N2C(=O)OCc3ccccc32)CC1 | – | – | 10 | 1.2 | 22 | 12 | 98 | AUC [10]: 1500 ng·h/mL; HSA shift [11]: 87 |
| O=C(Cn1cc(C(F)(F)F)ccc1=O)NCc1nc2ccc(C(=O)N3CCC(N4C(=O)OCc5ccccc54)CC3)cc2s1 | – | – | 10 | – | – | – | – | – |
| COc1cc(OC2CCN(C(C)=O)CC2)ccc1C(=O)N1CCC(N2C(=O)OCc3ccccc32)CC1 | 1.1 | 13 | 6.31 | 1.1 | 55 | 51 | 83.7 | logD [12]: 1.66; Ki [6]: > 2000 nM; bioavailability [7]: 29%; IC50 [13]: 25 nM |
| O=C(c1ccc2oc(CN3CCCC[C@H]3Cn3cc(C(F)(F)F)ccc3=O)cc2c1)N1CCC(N2C(=O)OCc3ccccc32)CC1 | – | – | 10 | – | – | – | 98 | HSA shift [11]: 90 |
| O=C(Cn1cc(C(F)(F)F)ccc1=O)NCc1cc2ccc(C(=O)N3CCC(N4C(=O)OCc5ccccc54)CC3)cc2o1 | – | – | 100 | – | – | – | – | – |
| O=C(c1ccc2oc(-c3cc(Cn4cc(C(F)(F)F)ccc4=O)ccn3)cc2c1)N1CCC(N2C(=O)OCc3ccccc32)CC1 | – | – | > 3160 | – | – | – | 96 | – |
| O=C(Cn1cc(C(F)(F)F)ccc1=O)NCc1cc2cc(C(=O)N3CCC(N4C(=O)OCc5ccccc54)CC3)c(F)cc2o1 | – | – | 7.94 | 1.3 | 15 | 21 | – | – |
| O=C(Cn1cc(C(F)(F)F)ccc1=O)NCc1cc2cc(C(=O)N3CCC(N4C(=O)OCc5cccc(F)c54)CC3)ccc2o1 | – | – | 7.94 | 1.2 | 67 | 11 | – | – |
| O=C(Cn1cc(C(F)(F)F)ccc1=O)NCc1cc2cc(C(=O)N3CCC(N4C(=O)OCc5ccc(F)cc54)CC3)ccc2o1 | – | – | 6.31 | – | – | – | – | – |
| O=C(Cn1cc(C(F)(F)F)ccc1=O)NCc1cc2cc(C(=O)N3CCC(N4C(=O)OCc5c(F)cccc54)CC3)ccc2o1 | – | – | 100 | – | – | – | – | – |
| O=C(Cn1cc(C(F)(F)F)ccc1=O)NCc1cc2cc(C(=O)N3CCC(N4C(=O)OCc5cc(F)ccc54)CC3)ccc2o1 | – | – | 6.31 | 0.9 | 18 | 17 | – | – |
| O=C(c1ccc2oc(CN3CCC[C@@H](n4cc(C(F)(F)F)ccc4=O)C3)cc2c1)N1CCC(N2C(=O)OCc3ccccc32)CC1 | – | – | 25.1 | 0.6 | – | 28 | 96 | AUC [10]: 150 ng·h/mL; bioavailability [7]: 2%; HSA shift [11]: 222 |
| O=C(Cn1cc(C(F)(F)F)ccc1=O)NCc1cc2cc(C(=O)N3CCC(N4C(=O)OCc5ccccc54)CC3)ccc2o1 | 1.5 | – | 2 | 1 | 16 | 10 | 96.2 | IC50 [14]: 3040 nM; logD [15]: 2.16; clearance [16]: 8 mL/min/kg; Ki [6]: 1260 nM; bioavailability [7]: 51%; IC50 [13]: 20 nM; HSA shift [11]: 46 |
| O=C(Cn1ccc(N2CCOCC2)nc1=O)NCc1cc2cc(C(=O)N3CCC(N4C(=O)OCc5ccccc54)CC3)ccc2o1 | 1.2 | 11 | 0.501 | 0.8 | < 1 | 17 | – | bioavailability [7]: 2% |
| O=C(Cn1ccc2ccccc2c1=O)NCc1cc2cc(C(=O)N3CCC(N4C(=O)OCc5ccccc54)CC3)ccc2o1 | 1.1 | 6 | 6.31 | 0.8 | 17 | 10 | – | – |
| O=C(Cn1cc(C(F)(F)F)ccc1=O)NCc1nc2cc(C(=O)N3CCC(N4C(=O)OCc5ccccc54)CC3)ccc2s1 | – | – | 79.4 | – | – | – | – | – |
| O=C(Cn1cc(C(F)(F)F)ccc1=O)NCc1cc2cc(C(=O)N3CCC(N4C(=O)CCc5ccccc54)CC3)ccc2o1 | – | – | 25.1 | 1.1 | 44 | 13 | – | – |
| Cn1c(CNC(=O)Cn2cc(C(F)(F)F)ccc2=O)cc2ccc(C(=O)N3CCC(N4C(=O)OCc5ccccc54)CC3)cc21 | – | – | 50.1 | – | – | – | – | – |
| COc1cccn(CC(=O)NCc2cc3cc(C(=O)N4CCC(N5C(=O)OCc6ccccc65)CC4)ccc3o2)c1=O | 1.1 | 19 | 2.51 | 1.2 | 3 | 22 | – | Ki [6]: 1580 nM; bioavailability [7]: 68% |
| O=C(c1ccc2oc(-c3cccc(Cn4cc(C(F)(F)F)ccc4=O)c3)cc2c1)N1CCC(N2C(=O)OCc3ccccc32)CC1 | – | – | 794 | 2.2 | > 45 | 7 | 98 | AUC [10]: 5700 ng·h/mL |
| O=C(Cn1ccc(-c2ccccc2)nc1=O)NCc1cc2cc(C(=O)N3CCC(N4C(=O)OCc5ccccc54)CC3)ccc2o1 | 1.3 | 9 | 1 | – | – | – | – | – |
